Measurements as given in ChEMBL document CHEMBL3784932, “Design, synthesis and docking studies of novel dipeptidyl boronic acid proteasome inhibitors constructed from αα- and αβ-amino acids” (Bioorg Med Chem Lett, 2016).

Legend:
[1] = target: T1, Proteasome Macropain subunit MB1 (Homo sapiens, UniProt P28074); test: Inhibition of chymotrypsin like activity of human erythrocyte-derived 20S proteasome preincubated for 10 mins using Suc-LLVY-AMC as substrate after 60 mins by fluorescence assay
T1 sequence (P28074 whole entry): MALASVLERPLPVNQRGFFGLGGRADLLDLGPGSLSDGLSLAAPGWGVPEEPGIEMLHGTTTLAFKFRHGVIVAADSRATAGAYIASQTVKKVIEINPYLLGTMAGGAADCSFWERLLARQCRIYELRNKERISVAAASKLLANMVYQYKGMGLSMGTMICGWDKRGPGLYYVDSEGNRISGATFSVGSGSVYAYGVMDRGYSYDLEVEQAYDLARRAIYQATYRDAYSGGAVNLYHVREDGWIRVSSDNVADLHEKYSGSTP
Summary of the method: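 Enzymatic IC50 from eight inhibitor concentrations, each point assayed in duplicate; β5 (chymotrypsin-like) subunit of human proteasome.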

[2] = Cytotoxicity against human ARH77 cells after 72 hrs by MTS assay; format: functional, cell-based; conditions: ARH-77, 72 h
Summary of the method: (§1)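 Cellular IC50 from a ten-concentration series, each concentration tested in triplicate.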

[3] = Cytotoxicity against human RPMI8226 cells after 72 hrs by MTS assay; format: functional, cell-based; conditions: RPMI-8226, 72 h; summary of the method: as §1
[4] = Cytotoxicity against human U266 cells after 72 hrs by MTS assay; format: functional, cell-based; conditions: U-266, 72 h; summary of the method: as §1

SMILES	IC50 ([1]; read-out: IC50)	IC50 [2]	IC50 [3]	IC50 [4]	IC50 [1]
COCC(=O)N[C@@H](Cc1ccccc1)C(=O)N[C@@H](CC(C)C)B(O)O	6.31 nM	5.72 nM	4.56 nM	6.04 nM	
COCCC(=O)N[C@@H](Cc1ccccc1)C(=O)N[C@@H](CC(C)C)B(O)O	8.47 nM	9.03 nM	7.32 nM	11.5 nM	
CC(C)C[C@H](NC(=O)[C@H](Cc1ccccc1)NC(=O)c1cnccn1)B(O)O [BORTEZOMIB]		6.07 nM		5.73 nM	
CC(C)C[C@@H](NC(=O)CC(NC(=O)[C@H]1CCCc2ccccc21)c1cccc(F)c1)B(O)O (some centres undefined)	1.02 nM				
CC(C)C[C@H](NC(=O)[C@H](Cc1ccccc1)NC(=O)c1cccc2c1CCCC2)B(O)O	1.6 nM				
CC(C)C[C@@H](CB(O)O)NC(=O)[C@H](Cc1ccccc1)NC(=O)c1ccccc1					Not Active
O=C(N[C@@H](Cc1ccccc1)C(=O)N[C@@H](CCc1ccccc1)CB(O)O)c1cnccn1					Not Active
O=C(N[C@@H](Cc1ccccc1)C(=O)N[C@H](CB(O)O)c1ccccc1)c1ccccc1					Not Active
CC(C)C[C@H](NC(=O)[C@H](Cc1ccccc1)NC(=O)[C@H]1CCCc2ccccc21)B(O)O	1.2 nM				
CC(C)C[C@H](NC(=O)[C@H](Cc1ccccc1)NC(=O)CC(C)(C)C)B(O)O	4.69 nM	8.31 nM		8.01 nM	
CC(C)C[C@@H](CB(O)O)NC(=O)[C@H](Cc1ccccc1)NC(=O)c1cnccn1					Not Active
O=C(N[C@@H](Cc1ccccc1)C(=O)N[C@@H](CCc1ccccc1)CB(O)O)c1ccccc1					Not Active
O=C(N[C@@H](Cc1ccccc1)C(=O)N[C@H](CB(O)O)c1ccccc1)c1cnccn1					Not Active
CC(C)C[C@H](NC(=O)[C@H](Cc1ccccc1)NC(=O)C1CCCC1)B(O)O	4.82 nM	3.87 nM		2.48 nM	
CCCC(=O)N[C@@H](Cc1ccccc1)C(=O)N[C@@H](CC(C)C)B(O)O	6.94 nM	7.87 nM	5.61 nM	8.51 nM	
